For data set [1], the system named is cyclin H-CDK7 (K7/H). As to the kind of experiment: in vitro cell-free kinase assay, cyclin H-CDK7. In kind it is biochemical. Particulars: in vitro kinase assays, compared with CDK 1, 2, 3, 4, 5 and 9.
In data set [2] the test system is cyclin D3-CDK6 (K6/D3). In words: in vitro cell-free kinase assay, cyclin D3-CDK6. In kind it is biochemical. To be noted: in vitro kinase assays, compared with CDK 1, 2, 3, 4, 5 and 9.
Data set [3] has as its system MM cell lines (MM.1S, MM.1R, H929, U266, OPM1, RPMI). In words: MTT cell viability assay in MM cell lines. In kind it is cell-based. Particulars: Homo sapiens. In a few lines: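 MM lines were grown in RPMI-1640 with 10% FBS, 2 mM L-glutamine and pen/strep, then treated with test compound (0–100 nM) for 24 and 48 h. MTT was added for 4 h at 37°C and dissolved in acidified isopropanol. Absorbance was read at 570 nm, corrected at 630 nm, with triplicate cultures.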
Background: Tetrazolium dyes change colour on reduction, which living cells bring about.

The test system of data set [4] is primary tumor cells from MM patients (CD138+). As to the kind of experiment: MTT viability of primary tumor cells from MM patients. In kind it is cell-based, human. Particulars: 0-100nM, MTT at 48h. In a few lines: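 Bone marrow mononuclear cells from MM patient aspirates were separated on Ficoll-Hipaque, and plasma cells were purified by anti-CD138 magnetic bead positive selection. Cells were cultured with test compound (0–100 nM) and viability was read by MTT at 48 h (570/630 nm). Values are means ±SD of triplicate cultures.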

The next data set has as its system healthy donor PBMCs. As to the kind of experiment: cytotoxicity in healthy donor PBMCs. Format: cell-based, human. To be noted: compared with tumor cells from MM patients, 50nM. The method, boiled down:
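PBMCs were obtained from healthy volunteer blood by Ficoll-Hipaque gradient separation before exposure to test compound.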

Data set [5] deals with MM.1S cells. In words: annexin V-PI apoptosis detection. To be noted: 50nM, 12 hours. In kind it is cell-based, human. The method, boiled down:
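MM.1S cells (1 × 10⁶) were exposed to 50 nM test compound or medium for 12–24 h. Cells were stained with annexin V-FITC and PI for 15 min, and annexin V+/PI+ apoptotic cells were counted by flow cytometry.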

In data set [6] the test system is MM.1S cells. In words: cell cycle analysis by PI flow cytometry. In kind it is cell-based, human. Particulars: 50nM, 12h. In a few lines:
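MM.1S cells (1 × 10⁶) were cultured in medium or with 50 nM test compound for 12 and 24 h, then washed in ice-cold PBS. They were fixed in 100% ethanol for 1 h at 4°C, treated with RNase for 30 min at 37°C, and stained with propidium iodide. Cell cycle profiles were acquired by flow cytometry and modelled for phase distribution.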
In general terms: Flow cytometry measures light scatter and fluorescence of single cells or particles in a stream.

The subject of another data set is MM.1S cells xenograft. In words: MM xenograft murine model, anti-MM activity. In kind it is in vivo, CB-17 SCID mice. To be noted: for maximum TGI (%): day 14 following end of treatment. In a few lines:
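SCID mice were irradiated, then inoculated s.c. in the upper back 24 h later with MM.1S cells (2.5 × 10⁶ in methods; 3 × 10⁶ in 100 uL RPMI in legend). At ~100 mg tumour, mice were randomised to test compound in D5W pH5.2 or D5W vehicle, IV tail vein daily ×5 (n=8, 9, 10). Calipers every other day; volume = ½·L·W². TGI = 100 − T/C%; log10 cell kill from growth delay and doubling time; survival timed from first treatment day.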

Data set [7] can be described thus: MM xenograft murine model, body weight and toxicity. In kind it is in vivo, CB-17 SCID mice. In a few lines:
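MM.1S s.c. xenografts in irradiated SCID mice; test compound at 30 or 40 mg/kg, or D5W pH5.2 vehicle, given IV by tail vein daily for 5 days once tumours reached ~100 mg. Body weight and tumour size were recorded every alternate day. Mice were euthanised by CO2 if tumour exceeded 2 cm or ulcerated.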

Data set [8] concerns MM.1S cells. As to the kind of experiment: RNA synthesis assay, [5'-3H]uridine incorporation, MM.1S. Format: cell-based, human.
The subject of data set [9] is MM.1S cells. As to the kind of experiment: DNA synthesis assay, [3H-TdR] uptake. Particulars: BMSCs-stimulated MM.1S cells. Format: cell-based, human. In a few lines: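 MM.1S cells (2–3 × 10³/well) were plated alone or with patient-derived BMSCs and exposed to varying test compound concentrations for 8 and 24 h at 37°C. [³H-TdR] ([…]) was pulsed in the last 8 h. Cells were harvested and counted by scintillation. Values are means ±SD of triplicate cultures.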

The test system of data set [10] is U266, OPM1, and RPMI MM cell lines. As to the kind of experiment: RNA synthesis assay in p53-mutated MM cell lines. Format: cell-based, human. To be noted: 0-100nM, 24h. The method, boiled down: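 p53-mutant U266, OPM1 and RPMI cells (2–3 × 10³/well) were treated at 37°C with test compound (0–100 nM) for 2 and 24 h. [5′-³H]uridine was then added, and cells were harvested and counted by scintillation. Values are means ±SD of triplicate cultures.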

The test system of data set [11] is MM.1S cells. As to the kind of experiment: NAD+/NADH quantification assay. Format: cell-based, human. Particulars: 50nM. In a few lines: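 MM.1S cells were cultured with 50 nM test compound and 5 × 10⁵ cells were extracted. For total NAD, extract was incubated with NAD Cycling Mix for 5 min at RT to convert NAD+ to NADH. For NADH, extract was heated at 60°C for 30 min to decompose NAD+. Developer was added for 40 min in the dark and read at 450 nm, in duplicate. Ratio = (NADt − NADH)/NADH.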

Data set [12] deals with p53 knockdown MM.1S cells. In words: MTT viability of p53 shRNA knockdown MM.1S. In kind it is cell-based, human. To be noted: p53 shRNA-transduced MM.1S versus control, MTT 48h. The method, boiled down: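 MM.1S cells were transduced with lentiviral shTP53 or empty-vector particles in medium with polybrene (8 μg/ml), and medium was refreshed at 24 h. Infection was checked at 72 h by puromycin (2 μg/ml) sensitivity against parental cells, using MTT. Transduced cells were then exposed to test compound and viability was read by MTT, in triplicate cultures.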

The subject of data set [13] is p-RNAPII S2/S5 in MM cell lines. In words: western blot of phosphorylated RNAPII S2/S5. Format: cell-based, human. To be noted: 0-8h, 25-100nM, all tested MM cell lines, immunoblot. The method, boiled down: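 MM cell lines were exposed to test compound (0–100 nM) for 1, 4 and 8 h. Whole-cell lysates were run on SDS-PAGE and transferred to nitrocellulose. Blots were probed with phosphospecific antibodies to RNAPII S2/S5 and re-probed for actin, tubulin or GAPDH as loading controls.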
Background: Immunoblotting shows a protein as a band on a membrane.

For data set [14], the system named is p53 DNA binding activity in MM.1S cells. As to the kind of experiment: sequence specific p53 DNA binding assay. Format: cell-based, human. Particulars: 50nM, 4h. The method, boiled down: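 MM.1S cells were cultured with medium or 50 nM test compound for 1, 4 and 8 h, and nuclear proteins were then isolated. Extracts were incubated overnight in wells coated with dsDNA carrying the p53 response element. Bound p53 was detected with an anti-p53 primary antibody and an HRP-linked secondary, read colorimetrically at 450 nm, in triplicate.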

Data set [15] concerns miR-21-3p, miR-19a-5p, miR-92a-1-5p in U266 and OPM1 cells. In words: TaqMan specific miRNA assays. Format: cell-based, human. Particulars: 50nM for 8h. In a few lines:
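U266, OPM1 and RPMI cells were cultured for 8 h in medium alone or with 50 nM test compound. Total RNA was isolated with a mirVana kit. miR-21-3p, miR-19a-5p and miR-92a-1-5p were quantified with target-specific TaqMan MicroRNA Assays following the manufacturer's protocol.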

The next data set concerns cyclin T1-CDK9 (K9/T1). Particulars: read-out: IC50 K9/T1; in vitro cell-free kinase assay; cited from earlier work.
In another data set the test system is cyclin B1-CDK1 (K1/B1). Particulars: read-out: IC50 K1/B1; in vitro cell-free kinase assay; cited from earlier work.
The next data set relates to cyclin E-CDK2 (K2/E). Particulars: read-out: IC50 K2/E; in vitro cell-free kinase assay; cited from earlier work.
For another data set, the system named is cyclin D1-CDK4 (K4/D1). To be noted: read-out: IC50 K4/D1; in vitro cell-free kinase assay; cited from earlier work.
In the next data set the test system is cyclin E-CDK3 (K3/E). To be noted: read-out: IC50 K3/E; in vitro cell-free kinase assay; cited from earlier work.
In a further data set the test system is p35-CDK5 (K5/p35). To be noted: read-out: IC50 K5/p35; in vitro cell-free kinase assay; cited from earlier work.
The subject of data set [16] is cyclin H-CDK7 (K7/H). Particulars: read-out: IC50 K7/H; in vitro cell-free kinase assay; cited from earlier work.
Data set [17] has as its system cyclin D3-CDK6 (K6/D3). Particulars: read-out: IC50 K6/D3; in vitro cell-free kinase assay; cited from earlier work.
The next data set relates to Fms. Particulars: read-out: IC50 Fms; in vitro cell-free kinase assay; cited from earlier work.
A further data set has as its system GSK-3β. To be noted: read-out: IC50 GSK-3β; in vitro cell-free kinase assay; cited from earlier work.
In another data set the test system is TAK1. To be noted: read-out: IC50 TAK1; in vitro cell-free kinase assay; cited from earlier work.
In another data set the test system is C-src. To be noted: read-out: IC50 C-src; in vitro cell-free kinase assay; cited from earlier work.
The next data set concerns AMPK. Particulars: read-out: IC50 AMPK; in vitro cell-free kinase assay; cited from earlier work.
A further data set has as its system Jak2. Particulars: read-out: IC50 Jak2; in vitro cell-free kinase assay; cited from earlier work.
A further data set relates to MEK1. To be noted: read-out: IC50 MEK1; in vitro cell-free kinase assay; cited from earlier work.

The term EC50 denotes the midpoint of the concentration-response curve.

Regarding `COCCN1CCN(Cc2ccc(-c3n[nH]c4c3C(=O)c3c(NC(=O)NN5CCOCC5)cccc3-4)cc2)CC1.Cl.Cl` [RGB-286638, 1-(3-{4-[4-(2-Methoxyethyl)-piperazin-1-ylmethyl]-phenyl}-4-oxo-1,4-dihydroindeno[1,2-c]pyrazol-5-yl)-3-morpholin-4-yl-urea dihydrochloride], the “fold less active against CDK 7” value with cyclin H-CDK7 (K7/H) [1] turned out to be 44 fold. In addition, in the data set with cyclin D3-CDK6 (K6/D3) [2], the “fold less active against CDK 6” value was 55 fold. Besides, the EC50 in [3] (48 h, read-out: EC50, viability by MTT assay) is 20 to 70 nM. Besides, the IC50 in [3] (read-out: IC50, MM cell proliferation) is 50 to 100 nM; in the data set on cyclin T1-CDK9 (K9/T1), 1 nM; in the data set with cyclin B1-CDK1 (K1/B1), 2 nM; in the data set on cyclin E-CDK2 (K2/E) it was 3 nM; with cyclin D1-CDK4 (K4/D1) it was 4 nM; in the data set on cyclin E-CDK3 (K3/E), 5 nM. Also, the IC50 is 5 nM in the data set with p35-CDK5 (K5/p35); 44 nM in the data set on cyclin H-CDK7 (K7/H) [16]; 55 nM in the data set with cyclin D3-CDK6 (K6/D3) [17]; 1 nM with Fms; 3 nM in the data set with GSK-3β; 5 nM in the data set on TAK1. The IC50 with C-src was 25 nM; in the data set with AMPK, 41 nM; with Jak2, 50 nM; in the data set with MEK1, 54 nM. In addition, the “cytotoxicity in primary tumor cells from MM patients” value in data set [4] is given as “comparable cytotoxicity to MM cell lines”. For the same compound, in the data set on healthy donor PBMCs, the “cytotoxicity in healthy donor PBMCs” value is “less cytotoxicity”. Also, in the data set with MM.1S cells [5], the “apoptotic MM cells, Annexin/PI staining” value was determined as 25%. Besides, in the data set on MM.1S cells [6], the “effect on cell cycle” value is “G1 and G2/M cell cycle arrest”. In addition, the “maximum TGI (%)” value was 85.06% in the data set on MM.1S cells xenograft (30 mg/kg IV daily for 5 days) and 86.34% in the data set with MM.1S cells xenograft (40 mg/kg IV daily for 5 days). In addition, the “log10 cell kill (LCK Td: 4.5 days)” value with MM.1S cells xenograft (both treated groups (30 mg/kg and 40 mg/kg IV, 5 days)) is 1.6. The “survival, first death” value in the data set with MM.1S cells xenograft (both treated groups (30 and 40 mg/kg), controls day 24) amounted to 43 days. Moreover, the “maximum percentage of body weight (BW) loss” value in data set [7] (30mg/kg dosage schedule, day 5) is 8.4%; in [7] (40 mg/kg dosing, day 15), 9.9%. In data set [7] (30 and 40 mg/kg IV daily for 5 days), the toxic deaths result was “No toxic deaths”. Further, in the data set with MM.1S cells [8] (BMSCs-stimulated MM.1S cells, 8h), the “reduction of total level of transcripts” value is recorded as ~ 50%. The effect on transcription result with MM.1S cells [8] (BMSCs-stimulated MM.1S cells, 24h) is listed as “blocked transcription”. Besides, the “reduction of RNA synthesis” value with MM.1S cells [8] (MM.1S, 50nM or 100nM, two hours) was 50%. The “reduction in DNA synthesis” value in the data set with MM.1S cells [9] (8h) is reported as 60%. The “effect on MM.1S proliferation” value in the data set with MM.1S cells [9] (24h) is “complete block”. For the same compound, the “effect on RNA synthesis” value in data set [10] is reported as “significant inhibition”. This compound returned an NADH depletion in the data set with MM.1S cells [11] of 50%. The NADt depletion in the data set on MM.1S cells [11] is given as 30%. The “cells rescued from RGB-286638-induced cell death by p53 knockdown” value in data set [12] amounted to 14%. In data set [13], the “effect on p-RNAPII S2/S5” value was “rapid downregulation”. In [14], the “p53 sequence specific DNA binding” value is “increased p53 DNA binding”. Moreover, in [15], the “miR-21-3p, miR-19a-5p, and miR-92a-1-5p levels” value was “significantly reduced”.

Take `OC[C@H]1OC(n2cnc3cc(Cl)c(Cl)cc32)[C@H](O)[C@@H]1O` (stereo partly drawn) [DRB, 5,6-Dichloro-1—D-ribofuranosylbenzimidazole, reference compound]: the “effect on RNA synthesis” value in the data set with MM.1S cells [8] (MM.1S, 2h, Suppl. Fig. S3) is “significantly inhibited RNA synthesis”.

The record behind these values is PMC3928098 (Leukemia, 2013).
